In one assay the test system is DU-145. Description: Anticancer activity against human DU145 cells assessed as growth inhibition at 50 uM after 48 hrs by SRB assay. Type of assay: functional. The settings on record: DU-145, 48 h, read-out: GI. In outline: (§1)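 Cells exposed to test compounds at 50 µM for 48 h. Read-out is percent growth inhibition, with SEM given. 5-Fluorouracil and adriamycin serve as reference agents.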
(In SRB staining, fixed cells bind dye roughly in proportion to their protein.)

In a further assay the test system is PC-3. Description: Anticancer activity against human PC3 cells assessed as growth inhibition at 50 uM after 48 hrs by SRB assay. It is filed as functional. The settings on record: PC-3, 48 h, read-out: GI. In outline: as §1
Assay [1] has as its system HL-60. Description: Induction of apoptosis in p53-deficient human HL60 cells assessed as DNA fragmentation at 50 uM after 6 hrs by agarose gel electrophoresis. It is filed as functional, cell-based. An outline of the steps: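 2 × 10⁶ HL-60 cells treated with derivatives at 50 µM for 6 h, then scored for an apoptotic DNA ladder of 180–200 bp fragments or multiples. The positive control is 4 µM camptothecin for 6 h.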

In assay [2] the test system is HL-60. Description: Anticancer activity against human HL60 cells after 48 hrs by MTT assay. It is filed as functional, cell-based. The settings on record: HL-60, 48 h. In outline: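 Cell proliferation measured by MTT. Cells are incubated with each analog for 48 h at the indicated concentrations, then MTT reduction is read as an index of viability. OD of the untreated control is taken as 100% viability, and IC50 is derived from this.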
Background: Tetrazolium dyes change colour on reduction, which living cells bring about.

For assay [3], the system named is HL-60. Description: Induction of necrosis in p53-deficient human HL60 cells at 50 uM after 6 hrs by FITC-conjugated annexinV/PI-based flow cytometric analysis. It is filed as functional, cell-based. An outline of the steps: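 HL-60 cells incubated with each analog at 50 µM for 6 h, stained with annexin V-FITC/propidium iodide and analysed by flow cytometry. Lower right quadrant is apoptotic, upper right post-apoptotic, upper left necrotic. Three experiments, with representative dot plots shown.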

Assay [4] concerns HL-60. Description: Induction of autophagy in p53-deficient human HL60 cells at 50 uM after 6 hrs by acridine orange staining. Type of assay: functional, cell-based. In outline: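 Autophagy scored by flow cytometry of HL-60 cells stained with acridine orange after 6 h exposure.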
The test system of assay [5] is HL-60. Description: Inhibition of STAT3alpha protein expression in p53-deficient human HL60 cells at 20 to 50 uM after 6 hrs by Western blot analysis. It is filed as cell-based.
For assay [6], the system named is HL-60. Description: Inhibition of STAT3beta protein expression in p53-deficient human HL60 cells at 20 to 50 uM after 6 hrs by Western blot analysis. It is filed as cell-based. For orientation: In western blotting, separated proteins are transferred to a membrane and probed.
Assay [7] has as its target T1, Signal transducer and activator of transcription 6 (Homo sapiens) (UniProt P42226).
T1 sequence (whole entry): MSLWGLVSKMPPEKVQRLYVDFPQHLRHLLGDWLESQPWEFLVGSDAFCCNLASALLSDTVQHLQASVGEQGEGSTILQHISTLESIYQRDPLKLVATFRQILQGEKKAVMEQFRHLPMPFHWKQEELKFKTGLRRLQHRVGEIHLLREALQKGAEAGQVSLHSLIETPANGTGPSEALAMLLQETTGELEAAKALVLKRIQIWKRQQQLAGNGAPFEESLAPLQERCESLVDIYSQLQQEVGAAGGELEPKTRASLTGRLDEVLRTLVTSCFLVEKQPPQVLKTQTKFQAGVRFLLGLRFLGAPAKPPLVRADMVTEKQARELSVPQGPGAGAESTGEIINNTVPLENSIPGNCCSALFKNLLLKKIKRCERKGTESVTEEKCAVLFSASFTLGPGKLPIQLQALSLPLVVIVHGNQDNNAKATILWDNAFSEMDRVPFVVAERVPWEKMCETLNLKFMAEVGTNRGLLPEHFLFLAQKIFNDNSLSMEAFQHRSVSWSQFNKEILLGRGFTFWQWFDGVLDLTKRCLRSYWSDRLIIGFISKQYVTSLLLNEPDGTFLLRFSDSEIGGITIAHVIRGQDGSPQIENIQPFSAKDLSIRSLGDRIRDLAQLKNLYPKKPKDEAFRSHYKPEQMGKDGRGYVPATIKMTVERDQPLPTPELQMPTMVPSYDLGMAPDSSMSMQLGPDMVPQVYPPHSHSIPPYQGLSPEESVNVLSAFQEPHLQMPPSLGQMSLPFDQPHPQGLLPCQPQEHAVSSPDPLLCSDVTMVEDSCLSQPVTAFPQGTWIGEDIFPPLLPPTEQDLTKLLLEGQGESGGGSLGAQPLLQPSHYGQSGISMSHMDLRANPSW
Description: Inhibition of STAT6 protein expression in p53-deficient human HL60 cells at 20 to 50 uM after 6 hrs by Western blot analysis. It is filed as cell-based. The settings on record: HL-60.

In assay [8] the target is Signal transducer and activator of transcription 3 (Homo sapiens) (UniProt P40763). Description: Inhibition of STAT3 Ser727 phosphorylation in p53-deficient human HL60 cells at 20 to 50 uM after 6 hrs by Western blot analysis. It is filed as cell-based. The settings on record: HL-60.
Chain of Signal transducer and activator of transcription 3 (Homo sapiens) (P40763 whole entry): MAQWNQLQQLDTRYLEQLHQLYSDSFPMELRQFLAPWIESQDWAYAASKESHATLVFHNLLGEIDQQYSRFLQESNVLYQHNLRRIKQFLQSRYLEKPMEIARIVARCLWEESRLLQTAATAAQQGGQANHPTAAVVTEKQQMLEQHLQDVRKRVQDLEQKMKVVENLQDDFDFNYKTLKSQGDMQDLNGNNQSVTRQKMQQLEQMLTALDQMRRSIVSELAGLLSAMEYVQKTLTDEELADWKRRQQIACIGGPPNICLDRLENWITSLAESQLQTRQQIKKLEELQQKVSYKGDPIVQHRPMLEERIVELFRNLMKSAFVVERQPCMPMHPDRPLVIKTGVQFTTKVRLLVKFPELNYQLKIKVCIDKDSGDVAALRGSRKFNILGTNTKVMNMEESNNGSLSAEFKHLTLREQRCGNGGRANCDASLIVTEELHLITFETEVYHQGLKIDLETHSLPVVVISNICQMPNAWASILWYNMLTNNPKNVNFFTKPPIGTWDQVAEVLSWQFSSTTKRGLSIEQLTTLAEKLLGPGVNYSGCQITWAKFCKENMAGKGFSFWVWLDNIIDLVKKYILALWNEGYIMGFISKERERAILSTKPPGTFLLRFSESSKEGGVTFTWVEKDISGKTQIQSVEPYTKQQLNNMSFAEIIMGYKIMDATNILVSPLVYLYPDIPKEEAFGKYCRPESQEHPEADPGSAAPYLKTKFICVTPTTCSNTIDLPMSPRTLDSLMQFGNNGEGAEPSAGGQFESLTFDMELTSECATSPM
Assay [9] addresses T2, Signal transducer and activator of transcription 5A (Homo sapiens) (UniProt P42229).
T2 sequence (whole entry): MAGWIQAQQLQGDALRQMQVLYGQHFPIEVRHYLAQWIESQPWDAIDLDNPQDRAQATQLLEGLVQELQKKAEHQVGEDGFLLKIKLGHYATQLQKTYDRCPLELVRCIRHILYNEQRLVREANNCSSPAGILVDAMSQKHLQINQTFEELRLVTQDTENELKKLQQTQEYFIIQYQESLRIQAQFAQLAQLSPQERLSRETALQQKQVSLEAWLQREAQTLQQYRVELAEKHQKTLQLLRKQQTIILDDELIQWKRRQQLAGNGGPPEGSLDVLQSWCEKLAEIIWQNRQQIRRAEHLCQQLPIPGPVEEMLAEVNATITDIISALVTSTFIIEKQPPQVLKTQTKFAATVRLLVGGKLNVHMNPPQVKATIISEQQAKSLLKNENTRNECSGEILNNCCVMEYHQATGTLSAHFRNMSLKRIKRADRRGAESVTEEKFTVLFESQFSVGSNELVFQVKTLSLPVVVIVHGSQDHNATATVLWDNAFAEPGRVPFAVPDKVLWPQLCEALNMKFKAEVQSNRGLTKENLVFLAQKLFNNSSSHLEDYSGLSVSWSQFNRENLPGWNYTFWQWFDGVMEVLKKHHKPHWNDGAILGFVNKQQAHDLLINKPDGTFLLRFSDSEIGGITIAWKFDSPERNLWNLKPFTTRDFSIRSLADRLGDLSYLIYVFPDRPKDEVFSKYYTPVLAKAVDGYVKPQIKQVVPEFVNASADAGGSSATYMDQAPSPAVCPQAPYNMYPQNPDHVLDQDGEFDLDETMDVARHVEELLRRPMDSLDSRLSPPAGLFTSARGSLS
Description: Inhibition of STAT5 Tyr694/699 phosphorylation in p53-deficient human HL60 cells at 20 to 50 uM after 6 hrs by Western blot analysis. The settings on record: HL-60. It is filed as cell-based.

The subject of the next assay is HT-29. Description: Anticancer activity against human HT-29 cells assessed as growth inhibition at 50 uM after 48 hrs by SRB assay. Type of assay: functional. The settings on record: HT-29, 48 h, read-out: GI. In outline: as §1
A further assay deals with COLO 205. Description: Anticancer activity against human COLO205 cells assessed as growth inhibition at 50 uM after 48 hrs by SRB assay. Type of assay: functional. The settings on record: COLO 205, 48 h, read-out: GI. An outline of the steps:
as §1

A further assay relates to HEp-2. Description: Anticancer activity against human Hep2 cells assessed as growth inhibition at 50 uM after 48 hrs by SRB assay. The settings on record: HEp-2, 48 h, read-out: GI. Type of assay: functional. In outline:
as §1

pIC50: −log10 of the molar value. Calls of active or inactive are those of the source. The calls are words filed in the database; no cut-off is given here.

By pIC50 is commonly meant the negative decadic logarithm of the IC50, by convention in mol/L. A lower pIC50 goes with a high IC50.

As for `CCCC(=O)O[C@@H]1CC[C@@]2(C)[C@@H](CC[C@]3(C)[C@@H]2C(=O)C=C2[C@@H]4[C@@H](C)[C@H](C)CC[C@]4(C)CC[C@]23C)[C@@]1(C)C(=O)O`, the inhibition of growth at 50 µM in the assay with DU-145 stood at 93%; with PC-3, 96%; in the assay with HT-29, 96%; in the assay on COLO 205, 94%; with HEp-2, 98%. For the same molecule, the outcome with HL-60 [1] was Active. Also, in the assay on HL-60 [2], the pIC50 was 4.96. Further, the result with HL-60 [3] and in the assay with HL-60 [4] was inactive. Also, the inhibition entry (in the assay with HL-60 [5]; in the assay with HL-60 [6]; in assay [7]; in assay [8]; in [9]) was “Active” each time.

(Values after ChEMBL document CHEMBL1932969, “Acyl derivatives of boswellic acids as inhibitors of NF-κB and STATs” (Bioorg Med Chem Lett, 2012).)
